Assay results taken from PubChem BioAssay AID504383 (The Scripps Research Institute Molecular Screening Center, 2011).
Hit rate of the full screen: of about 2,500 compounds, about 1,200 (48%) were called active. The set was probably picked from earlier hits. This is one part of the list. A number with no mark means an inactive call.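 Rule for the calls: active = mean activation above the low control average plus 3 SD, as set in the primary screen (cut at about 12% in these data); inactive = the rest.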

Each compound was assayed against Troponin I, cardiac muscle (Homo sapiens) + Troponin T, cardiac muscle (Homo sapiens) + Troponin C, slow skeletal and cardiac muscles (Homo sapiens) (UniProt P19429+P45379+P63316) (assay: calcium sensitizers of cardiac thin filaments – biochemical, IANBD-TnC fluorescence, triplicate, confirmation (AID 504383;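 note: 0% = DMSO at 0.472 mM calcium and 100% = DMSO at 2.9 mM calcium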)). Conditions: IANBD-labeled cardiac RTF, Ca2+ sensitivity fluorescence; at 7.2 µM; stronger effect = higher value; scaled from EC20 to saturating calcium; tested at EC20 calcium, 0.472 mM.
How it was run: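 material = labelled regulated thin filaments | probe or stimulus = Ca2+ 0.472 mM, EC20 level | dosing = single nominal compound dose of 7.2 µM | schedule = 15 min at 25 °C | signal = fluorescence intensity of labelled filaments | evaluation = fluorescence gain scaled between EC20 and EC100 calcium controls | benchmarks = low control EC20 calcium, high control EC100 calcium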

Structure (SMILES) | activation
O=C1CCC[C@@H]2C[C@@]3(C[C@@H]4CCN1[C@H]24)Nc1cc([N+](=O)[O-])ccc1NC3=NC1CCCCC1 | 41.2% (active)
CCC(CC)NC(=O)Nc1ccccc1C | 7.62%
CCC/C(C#Cc1ccc(N(C)C)cc1)=C1/c2ccccc2C(=O)N1c1ccccc1 | 94.7% (active)
CCC(=O)Nc1ccc(NC(=S)NC(=O)c2oc3ccccc3c2C)cc1 | 1.23%
O=C(CCc1ccc(S(=O)(=O)N2CCOCC2)cc1)OCC(=O)c1ccccc1 | 20.7% (active)
Cc1nc(C)c2c(c1C(F)(F)F)-c1ccccc1C2(F)F | 9.1%
COc1ccc(NC(=O)CCN2CC(C)OC(C)C2)c(OC)c1 (stereo unspecified) | 4.53%
CC(=O)c1ccc2c(c1)c(C#N)c1ccccc1[n+]2[O-] | 174% (active)
COc1ccccc1NS(=O)(=O)c1ccccc1C#N | 3.34%
CCCCN(C(=O)c1ccc([N+](=O)[O-])o1)c1c(N)n(CCCC)c(=O)[nH]c1=O | 5.49%
O=C1/C(=C\c2cc(Cl)c(O)c(Cl)c2)SC(=S)N1Cc1ccccc1 | -1.15%
C[C@H](CO)N1C[C@H](C)[C@@H](CN(C)Cc2ccncc2)Oc2c(NS(=O)(=O)c3ccc(F)cc3)cccc2C1=O | 10.3%
Cc1nn(C)c(NC(=O)c2ccccc2Cl)c1Cl | 59.1% (active)
O=C(NN1C(=O)c2ccccc2NC1c1ccco1)c1ccccc1 (stereo unspecified) | 3.92%
CSC1=NSC2=NC(=O)/C(=C/c3coc4ccccc4c3=O)C(=N)N12 | 3.64%
CCOC(=O)Cc1csc(CC(N)=O)n1 | 4.59%
COc1ncnc2c1N=C1CC(C)(C)CC(N)=C1S2 | 70.2% (active)
CCN(CC)S(=O)(=O)c1ccc2c(c1)nc(CCC(=O)Nc1ccc3c(c1)OCO3)n2C | 8.98%
CCOCCCNc1ccc(-c2ccccc2)nn1 | 8.24%
Cc1cc(NC(=O)COC(=O)C(Cc2ccccc2)NC(=O)c2ccco2)no1 (stereo unspecified) | 39.2% (active)
CCN(CC)C(=O)c1ccc(/C=C/c2c[nH]c3ccccc23)[n+](C)c1 | 11.1%
Cc1cccc(CN2C(=O)N/C(=C/c3ccc(C)s3)C2=O)c1 | 8.39%
O=c1oc2c(O)cccc2cc1-c1nc2ccccc2[nH]1 | 8.93%

Structure (SMILES) | activation
Cc1ccc(N=Cc2sc(O)c3ccccc23)cc1 | 7.98%
CN(Cc1ccccc1)C(=O)c1cccc(N2C(=O)NC3CC2(C)Oc2ccccc23)c1 (stereo unspecified) | 54% (active)
O=S(=O)(/C=C/c1ccccc1)N1CCc2ccccc2C1 | 11.1%
COc1ccc(/C=C2\SC(=O)NC2=S)cc1OC | 7.81%
O=[N+]([O-])c1ccc(C2=NN(c3ccccc3)C(c3ccco3)C2)cc1 (stereo unspecified) | 1.19%
COc1cc(NC(=O)CSc2ccccc2)c(C(=O)O)cc1OC | 23.2% (active)
COc1cc(/C=C(\C#N)c2nc3ccccc3[nH]2)cc(OC)c1O | 37.9% (active)
CC1=C(C(=O)N(C)C)C(c2ccc(C)s2)NC(=S)N1 (stereo unspecified) | 0.74%
CCn1nnnc1SCC(=O)N1CCCc2ccccc21 | 10.8%
Cc1ccc(/C=C/C(=O)N2CCN(S(=O)(=O)c3ccc(C)c(C)c3)CC2)o1 | 17.9% (active)
COc1ccc2nc(-c3ccccn3)[nH]c2c1 | 93.2% (active)
Nc1ccc(CCNc2ncnc3c2ncn3[C@@H]2O[C@H](CO)[C@@H](O)[C@H]2O)cc1 | 7.47%
COc1ccc(NC(=O)CNS(=O)(=O)c2cccs2)cc1 | 7.87%
CCOC(=O)CN1C(=O)N[C@@H](c2cccc(C(F)(F)F)c2)C(C(=O)OC)=C1C | 1.28%
CCCCN(Cc1ccccc1)S(=O)(=O)c1ccc2c(c1)n(C)c(=O)c(=O)n2C | 2.32%
Cc1cc(=O)oc2cc(OCC(=O)OCC(=O)NC(C)C)ccc12 | 14.7% (active)
CSc1nc2ccccc2n1CC(=O)Nc1c(C)cccc1C | 12.7% (active)
N#CC1=C(N)OC2=C(CC/C2=C\c2ccccc2Cl)C1c1ccccc1Cl (stereo unspecified) | 317% (active)
Cc1cc(C)c2c(SC(C)C)nc(N)nc2n1 | 18.3% (active)
O=C1NCCCCC1NS(=O)(=O)c1cccc(C(F)(F)F)c1 (stereo unspecified) | 7.86%
CCCCNc1c2c3c(cccc3n(C)c1=O)C(=O)c1ccccc1-2 | 2.63%
CCN(CC)c1ccc2cc(NC(=O)CCC(=O)O)c(=O)oc2c1 | 4.16%
Cc1cc(C)c(C#N)c(SCc2nnc(-c3ccccc3)o2)n1 | 50.8% (active)
